Measured values as given in ChEMBL document CHEMBL2375357, “Design, synthesis and cytotoxicity of cell death mechanism of rotundic acid derivatives” (Bioorg Med Chem Lett, 2013).
The source made the active and inactive calls. No cut-off for these calls is given here.

Key:
Format in all cases: functional, cell-based
[1] = Cytotoxicity against human SPC-A1 cells after 24 hrs by MTT assay; conditions: SPCA1, 24 h
In short: (§1)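 MTT antiproliferative assay on human tumour lines A-375 (melanoma), SPC-A1 (lung adenocarcinoma), HeLa (cervical), HepG2 (hepatoma) and NCI-H446 (small cell lung cancer). Parent rotundic acid run alongside as positive control. IC50 given as mean ± SD, n = 3, each experiment repeated at least three times. Values above 100 μM reported as >100.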

HepG2 = assay: Cytotoxicity against human HepG2 cells after 24 hrs by MTT assay; conditions: HepG2, 24 h; in short: as §1
HeLa [2] = assay: Cytotoxicity against human HeLa cells after 24 hrs by MTT assay; in short: as §1
NCI-H446 = assay: Cytotoxicity against human NCI-H446 cells after 24 hrs by MTT assay; conditions: NCI-H446, 24 h; in short: as §1
A-375 = assay: Cytotoxicity against human A375 cells after 24 hrs by MTT assay; conditions: A-375, 24 h; in short: as §1
HeLa [3] = assay: Induction of apoptosis in human HeLa cells assessed as increase in ratio of Bax to Bcl2 expression after 24 hrs by Western blot analysis
In short: (§2)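 HeLa cells treated 24 h at 10, 20 and 40 μM. Cisplatin (10 μg/ml) served as positive-control treatment, with an untreated control group for comparison. Bax, Bcl-2, cytochrome C, caspase-3 and cleaved caspase-3 protein levels detected by western blot. Bax/Bcl-2 ratio derived from the band levels. Significance tested against the control group.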

HeLa [4] = assay: Induction of apoptosis in human HeLa cells assessed as increase in cytochrome C expression after 24 hrs by Western blot analysis; in short: as §2
HeLa [5] = assay: Induction of apoptosis in human HeLa cells assessed as increase in Bax expression after 24 hrs by Western blot analysis; in short: as §2
HeLa [6] = assay: Induction of apoptosis in human HeLa cells assessed as increase in caspase 3 cleavage after 24 hrs by Western blot analysis; in short: as §2
HeLa [7] = assay: Induction of apoptosis in human HeLa cells assessed as increase in caspase 3 expression at 10 to 40 uM after 24 hrs by Western blot analysis; in short: as §2
HeLa [8] = assay: Induction of apoptosis in human HeLa cells assessed as decrease in Bcl2 expression after 24 hrs by Western blot analysis; in short: as §2

## CC(=O)OCCNC(=O)[C@]12CC[C@@H](C)[C@@](C)(O)[C@H]1C1=CC[C@@H]3[C@@]4(C)CC[C@H](OC(C)=O)[C@@](C)(COC(C)=O)[C@@H]4CC[C@@]3(C)[C@]1(C)CC2
[1]
  IC50: 9.37 µM
HepG2
  IC50: 4.44 µM
HeLa [2]
  IC50: 5.39 µM
NCI-H446
  IC50: 18.6 µM
A-375
  IC50: 4.17 µM

## CC(=O)OC[C@@]1(C)[C@@H]2CC[C@]3(C)[C@H](CC=C4[C@H]5[C@](C(=O)NCCO)(CC[C@@H](C)[C@@]5(C)O)CC[C@]43C)[C@@]2(C)CC[C@@H]1OC(C)=O
[1]
  IC50: 3.61 µM
HeLa [3]
  Activity: Dose-dependent effect
HeLa [4]
  Activity: Active
HeLa [5]
  Activity: Dose-dependent effect
HeLa [6]
  Activity: Dose-dependent effect
HepG2
  IC50: 4.4 µM
HeLa [7]
  Activity: Active
HeLa [2]
  IC50: 2.83 µM
HeLa [8]
  Activity: Dose-dependent effect
NCI-H446
  IC50: 6.67 µM
A-375
  IC50: 5.49 µM

## CC(=O)OC[C@@]1(C)[C@@H]2CC[C@]3(C)[C@H](CC=C4[C@H]5[C@](C(=O)Nc6ccccc6CO)(CC[C@@H](C)[C@@]5(C)O)CC[C@]43C)[C@@]2(C)CC[C@@H]1OC(C)=O
[1]
  IC50: 8.09 µM
HepG2
  IC50: 4.45 µM
HeLa [2]
  IC50: 3.32 µM
NCI-H446
  IC50: 7.03 µM
A-375
  IC50: 3.71 µM

## CC(CO)NC(=O)[C@]12CC[C@@H](C)[C@@](C)(O)[C@H]1C1=CC[C@@H]3[C@@]4(C)CC[C@H](O)[C@@](C)(CO)[C@@H]4CC[C@@]3(C)[C@]1(C)CC2 (stereo partly specified)
[1]
  IC50: > 100 µM
HepG2
  IC50: 55.1 µM
HeLa [2]
  IC50: 28.8 µM
NCI-H446
  IC50: 39.8 µM
A-375
  IC50: 35.5 µM

## CC(=O)OCCCNC(=O)[C@]12CC[C@@H](C)[C@@](C)(O)[C@H]1C1=CC[C@@H]3[C@@]4(C)CC[C@H](OC(C)=O)[C@@](C)(COC(C)=O)[C@@H]4CC[C@@]3(C)[C@]1(C)CC2
[1]
  IC50: 12 µM
HepG2
  IC50: 12 µM
HeLa [2]
  IC50: 4.31 µM
NCI-H446
  IC50: 12.8 µM
A-375
  IC50: 10.1 µM

## C[C@@H]1CC[C@]2(C(=O)NCCO)CC[C@]3(C)C(=CC[C@@H]4[C@@]5(C)CC[C@H](O)[C@@](C)(CO)[C@@H]5CC[C@]43C)[C@@H]2[C@]1(C)O
[1]
  IC50: > 100 µM
HepG2
  IC50: 45.6 µM
HeLa [2]
  IC50: > 100 µM
NCI-H446
  IC50: 24.7 µM
A-375
  IC50: 21.4 µM

## CC(=O)OCc1ccccc1NC(=O)[C@]12CC[C@@H](C)[C@@](C)(O)[C@H]1C1=CC[C@@H]3[C@@]4(C)CC[C@H](OC(C)=O)[C@@](C)(COC(C)=O)[C@@H]4CC[C@@]3(C)[C@]1(C)CC2
[1]
  IC50: 13.2 µM
HepG2
  IC50: 12.3 µM
HeLa [2]
  IC50: 4.27 µM
NCI-H446
  IC50: 69.7 µM
A-375
  IC50: 9.12 µM

## CC(=O)OC[C@@]1(C)[C@@H]2CC[C@]3(C)[C@H](CC=C4[C@H]5[C@](C(=O)Nc6ccccc6)(CC[C@@H](C)[C@@]5(C)O)CC[C@]43C)[C@@]2(C)CC[C@@H]1OC(C)=O
[1]
  IC50: 16.2 µM
HepG2
  IC50: 22.2 µM
HeLa [2]
  IC50: 15.8 µM
NCI-H446
  IC50: 24.8 µM
A-375
  IC50: 17.7 µM

## CC(=O)OC[C@@]1(C)[C@@H]2CC[C@]3(C)[C@H](CC=C4[C@H]5[C@](C(=O)NCc6ccccc6)(CC[C@@H](C)[C@@]5(C)O)CC[C@]43C)[C@@]2(C)CC[C@@H]1OC(C)=O
[1]
  IC50: 12.1 µM
HepG2
  IC50: 19.5 µM
HeLa [2]
  IC50: 19.2 µM
NCI-H446
  IC50: 26.9 µM
A-375
  IC50: 13.7 µM

## CC(=O)OCC(C)NC(=O)[C@]12CC[C@@H](C)[C@@](C)(O)[C@H]1C1=CC[C@@H]3[C@@]4(C)CC[C@H](OC(C)=O)[C@@](C)(COC(C)=O)[C@@H]4CC[C@@]3(C)[C@]1(C)CC2 (stereo partly specified)
[1]
  IC50: 18.9 µM
HepG2
  IC50: 9.12 µM
HeLa [2]
  IC50: 5.3 µM
NCI-H446
  IC50: 14.7 µM
A-375
  IC50: 5.1 µM

## CC(=O)OC[C@@]1(C)[C@@H]2CC[C@]3(C)[C@H](CC=C4[C@H]5[C@](C(=O)NC(C)CO)(CC[C@@H](C)[C@@]5(C)O)CC[C@]43C)[C@@]2(C)CC[C@@H]1OC(C)=O (stereo partly specified)
[1]
  IC50: 12.9 µM
HepG2
  IC50: 7.3 µM
HeLa [2]
  IC50: 11.3 µM
NCI-H446
  IC50: 5.51 µM
A-375
  IC50: 4.77 µM

## C[C@@H]1CC[C@]2(C(=O)NCc3ccccc3)CC[C@]3(C)C(=CC[C@@H]4[C@@]5(C)CC[C@H](O)[C@@](C)(CO)[C@@H]5CC[C@]43C)[C@@H]2[C@]1(C)O
[1]
  IC50: > 100 µM
HepG2
  IC50: > 100 µM
HeLa [2]
  IC50: 28.1 µM
NCI-H446
  IC50: > 100 µM
A-375
  IC50: > 100 µM

## C[C@@H]1CC[C@]2(C(=O)NCCCO)CC[C@]3(C)C(=CC[C@@H]4[C@@]5(C)CC[C@H](O)[C@@](C)(CO)[C@@H]5CC[C@]43C)[C@@H]2[C@]1(C)O
[1]
  IC50: 83.2 µM
HepG2
  IC50: 77.3 µM
HeLa [2]
  IC50: 17.7 µM
NCI-H446
  IC50: 20.9 µM
A-375
  IC50: 12.5 µM

## CC(=O)OC[C@@]1(C)[C@@H]2CC[C@]3(C)[C@H](CC=C4[C@H]5[C@](C(=O)O)(CC[C@@H](C)[C@@]5(C)O)CC[C@]43C)[C@@]2(C)CC[C@@H]1OC(C)=O
[1]
  IC50: 23.2 µM
HepG2
  IC50: 6.85 µM
HeLa [2]
  IC50: 13.1 µM
NCI-H446
  IC50: 7.11 µM
A-375
  IC50: 11.4 µM

## C[C@@H]1CC[C@]2(C(=O)Nc3ccccc3CO)CC[C@]3(C)C(=CC[C@@H]4[C@@]5(C)CC[C@H](O)[C@@](C)(CO)[C@@H]5CC[C@]43C)[C@@H]2[C@]1(C)O
[1]
  IC50: > 100 µM
HepG2
  IC50: > 100 µM
HeLa [2]
  IC50: 12.3 µM
NCI-H446
  IC50: 14 µM
A-375
  IC50: 19 µM

## C[C@@H]1CC[C@]2(C(=O)Nc3ccccc3)CC[C@]3(C)C(=CC[C@@H]4[C@@]5(C)CC[C@H](O)[C@@](C)(CO)[C@@H]5CC[C@]43C)[C@@H]2[C@]1(C)O
[1]
  IC50: > 100 µM
HepG2
  IC50: 64.7 µM
HeLa [2]
  IC50: 23.2 µM
NCI-H446
  IC50: 70.8 µM
A-375
  IC50: 70.8 µM

## C[C@@H]1CC[C@]2(C(=O)O)CC[C@]3(C)C(=CC[C@@H]4[C@@]5(C)CC[C@H](O)[C@@](C)(CO)[C@@H]5CC[C@]43C)[C@@H]2[C@]1(C)O [ROTUNDIC ACID]
[1]
  IC50: 84 µM
HepG2
  IC50: 7.33 µM
HeLa [2]
  IC50: 31.9 µM
NCI-H446
  IC50: 11.4 µM
A-375
  IC50: 16.6 µM

## CC(=O)OC[C@@]1(C)[C@@H]2CC[C@]3(C)[C@H](CC=C4[C@H]5[C@](C(=O)NCCCO)(CC[C@@H](C)[C@@]5(C)O)CC[C@]43C)[C@@]2(C)CC[C@@H]1OC(C)=O
[1]
  IC50: 13.4 µM
HepG2
  IC50: 5.49 µM
HeLa [2]
  IC50: 6.97 µM
NCI-H446
  IC50: 5.08 µM
A-375
  IC50: 3.28 µM
